Calls of active or inactive are those of the source. No cut-off for these calls is given here.
How the values were obtained:
[1] = target: Eukaryotic translation initiation factor 2-alpha kinase 1 (Homo sapiens) (UniProt Q9BQI3); assay: Activation of HRI in human CRL-2813-pBISA-DL(ATF-4) reporter cells assessed as concentration required to obtain F-luciferase expression/R-luciferase expression ratio 3
Outline: (§1)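 Stably transfected CRL-2813-pBISA-DL(ATF-4) reporter cells treated with compounds in dose-response; firefly and renilla luciferases read by dual glow luciferase kit. Activity = firefly/renilla (F/R) ratio normalized to DMSO-treated wells (set at 1). Triplicate points fitted to logistic sigmoidal model by nonlinear least squares; C3X = concentration giving F/R = 3, Emax = maximal F/R.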

[2] = Cytotoxicity against human CRL2813 cells after 5 days by SRB assay; assay type: functional, cell-based; settings: CRL2813, 120 h
Outline: (§2)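 CRL-2813 melanoma or NIH/3T3 fibroblasts seeded in 96-well plates, exposed 5 days to 0.5–20 μM compound; fixed in cold 10% TCA, bound sulforhodamine B measured. % growth = 100×(T−T0)/(C−T0). IC50 derived; triplicate, three independent experiments.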

[3] = target: Eukaryotic translation initiation factor 2-alpha kinase 1 (Homo sapiens) (UniProt Q9BQI3); assay: Activation of HRI in human CRL-2813-pBISA-DL(ATF-4) reporter cells assessed as reduction of ternary complex at 30 uM by dual-luciferase reporter gene assay relative to control; outline: as §1
[4] = target: Eukaryotic translation initiation factor 2-alpha kinase 1 (Homo sapiens) (UniProt Q9BQI3); assay: Activation of HRI in human CRL2813 cells assessed as reduction in cyclin D1 mRNA expression at 7.5 to 15 uM after 6 hrs by RT-PCR analysis; assay type: cell-based
Outline: (§3)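 CRL-2813 cells incubated with 7.5 or 15 μM compound for 6 h; CHOP and cyclin D1 mRNA measured by real-time PCR. Each run in triplicate, mean of three independent experiments ±S.E.M.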

[5] = target: Eukaryotic translation initiation factor 2-alpha kinase 1 (Homo sapiens) (UniProt Q9BQI3); assay: Activation of HRI in human CRL2813 cells assessed as increase in CHOP mRNA expression at 7.5 to 15 uM after 6 hrs by RT-PCR analysis; assay type: cell-based; outline: as §3
[6] = target: Eukaryotic translation initiation factor 2-alpha kinase 1 (Homo sapiens) (UniProt Q9BQI3); assay: Activation of HRI in human CRL2813 cells assessed as reduction in cyclin D1 protein expression at 10 uM after 6 hrs by Western blotting analysis; assay type: cell-based
Outline: (§4)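 CRL-2813 melanoma cells grown in serum-containing medium without antibiotics to 70% confluence, treated 6 h (10 μM for CHOP/cyclin D1), lysed in M-PER on ice 30 min, protein by BCA. Equal protein on SDS-PAGE, probed with anti-pS51-eIF2α rabbit mAb, anti-total eIF2α mouse mAb, anti-CHOP, anti-cyclin D1, anti-actin. Three independent experiments.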

[7] = target: Eukaryotic translation initiation factor 2-alpha kinase 1 (Homo sapiens) (UniProt Q9BQI3); assay: Activation of HRI in human CRL2813 cells assessed as increase in CHOP protein expression at 10 uM after 6 hrs by Western blotting analysis; assay type: cell-based; outline: as §4
[8] = target: Eukaryotic translation initiation factor 2-alpha kinase 1 (Homo sapiens) (UniProt Q9BQI3); assay: Activation of HRI in human CRL2813 cells assessed as eIF2alpha phosphorylation after 6 hrs by Western blotting analysis; assay type: cell-based; outline: as §4
[9] = target: Eukaryotic translation initiation factor 2-alpha kinase 1 (Homo sapiens) (UniProt Q9BQI3); assay: Activation of HRI in human CRL-2813-pBISA-DL(ATF-4) reporter cells assessed as eIF2alpha phosphorylation after 8 to 32 hrs by dual-luciferase reporter gene assay
Outline: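 Reporter CRL-2813-pBISA-DL(ATF-4) cells incubated with compounds for 8, 16 or 32 h. Firefly/renilla luciferase ratio measured by dual luciferase assay and normalized to vehicle-treated cells.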

[10] = Antiproliferative activity against human CRL2813 cells after 3 days by SRB assay in presence of HRI-targeting siRNA; assay type: functional, cell-based; settings: CRL2813, 72 h
Outline: (§5)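 CRL-2813 cells transiently transfected (Lipofectamine 2000) with HRI-targeting or non-targeting siRNA, then treated with compound dose range; proliferation by SRB after 3 days. IC50 calculated per siRNA condition; ratio is HRI-siRNA over non-targeting IC50. Triplicate, three independent experiments; mean±S.E.M.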

[11] = Antiproliferative activity against human CRL2813 cells after 3 days by SRB assay in presence of non-targeting siRNA; assay type: functional, cell-based; settings: CRL2813, 72 h; outline: as §5
[12] = Selectivity ratio of IC50 for mouse NIH/3T3 cells to IC50 for human CRL2813 cells; assay type: ADME, cell-based; settings: NIH/3T3 cells and CRL2813 cells, read-out: Ratio IC50
NIH3T3 = assay: Cytotoxicity against mouse NIH/3T3 cells after 5 days by SRB assay; assay type: cell-based; settings: NIH3T3, 120 h; outline: as §2

Chain of Eukaryotic translation initiation factor 2-alpha kinase 1 (Homo sapiens) (Q9BQI3 whole entry): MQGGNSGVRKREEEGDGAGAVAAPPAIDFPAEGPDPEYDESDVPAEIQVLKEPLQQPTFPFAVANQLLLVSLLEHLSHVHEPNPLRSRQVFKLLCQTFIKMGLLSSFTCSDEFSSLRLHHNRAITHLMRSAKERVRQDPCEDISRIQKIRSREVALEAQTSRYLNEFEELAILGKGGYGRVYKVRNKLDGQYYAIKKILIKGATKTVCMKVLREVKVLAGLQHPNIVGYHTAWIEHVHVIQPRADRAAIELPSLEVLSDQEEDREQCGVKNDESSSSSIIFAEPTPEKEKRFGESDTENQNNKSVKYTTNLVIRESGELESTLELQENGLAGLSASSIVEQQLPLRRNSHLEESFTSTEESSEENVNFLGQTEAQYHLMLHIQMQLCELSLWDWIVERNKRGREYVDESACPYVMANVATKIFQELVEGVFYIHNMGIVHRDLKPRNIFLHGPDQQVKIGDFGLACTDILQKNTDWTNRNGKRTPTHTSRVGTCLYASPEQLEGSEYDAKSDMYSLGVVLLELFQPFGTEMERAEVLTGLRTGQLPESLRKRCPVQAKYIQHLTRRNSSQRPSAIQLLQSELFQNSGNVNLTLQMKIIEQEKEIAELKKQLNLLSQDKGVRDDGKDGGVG

Activity [1] [µM]	Ratio [3]	SMILES	IC50 [2] [µM]	further results
5.6	7.63	O=C(Nc1cccc(I)c1)N[C@H]1CC[C@H](Oc2ccc(F)cc2)CC1	5.2	
16.4	5.23	O=C(Nc1ccccc1Br)N[C@H]1CC[C@H](Oc2ccc(F)cc2)CC1	7.7	
2.7	4.52	O=C(Nc1cccc(C(F)(F)F)c1)N[C@H]1CCC[C@H](Oc2ccc(C(F)(F)F)cc2)C1 (relative stereo)	3.8	
	0.98	Cc1ccccc1NC(=O)N[C@H]1CC[C@H](Oc2ccc(F)cc2)CC1	> 20	
18.5	5.37	O=C(Nc1ccccc1Cl)N[C@H]1CC[C@H](Oc2ccc(F)cc2)CC1	9.1	
	1.56	O=C(Nc1ccccc1C(F)(F)F)N[C@H]1CC[C@H](Oc2ccc(F)cc2)CC1	> 20	Activity [4]: Active; Activity [5]: Active; Activity [6]: Active; Activity [7]: Active; Activity [8]: Active
1.7	5.89	O=C(Nc1cccc(C(F)(F)F)c1)N[C@H]1CCCC[C@@H]1Oc1ccc(C(F)(F)F)cc1 (relative stereo)	3.1	Activity [9]: Active
6.3	3.77	O=C(Nc1ccc(I)cc1)N[C@H]1CC[C@H](Oc2ccc(F)cc2)CC1	10.2	
18.5	3.25	O=C(Nc1ccccc1I)N[C@H]1CC[C@H](Oc2ccc(F)cc2)CC1	> 20	
	1.05	Cc1ccc(NC(=O)N[C@H]2CC[C@H](Oc3ccc(F)cc3)CC2)cc1	> 20	
24.1	4.73	Cc1cccc(NC(=O)N[C@H]2CC[C@H](Oc3ccc(F)cc3)CC2)c1	14.4	
	2.23	O=C(Nc1ccccc1[N+](=O)[O-])N[C@H]1CC[C@H](Oc2ccc(F)cc2)CC1	3.5	
1.2	15.7	O=C(Nc1cccc(C(F)(F)F)c1)N[C@H]1CC[C@H](Oc2ccccc2C(F)(F)F)CC1	1.4	
13.5	6.54	O=C(Nc1cccc(F)c1)N[C@H]1CC[C@H](Oc2ccc(F)cc2)CC1	8.3	Activity [4]: Active; Activity [5]: Active; Activity [6]: Active; Activity [7]: Active; Activity [8]: Active
1.1	26	O=C(Nc1cccc(C(F)(F)F)c1)N[C@H]1CC[C@H](Oc2cccc(C(F)(F)F)c2)CC1	1.3	IC50 [10]: 4.9 µM; IC50 [11]: 1.05 µM; selectivity ratio [12]: 2.5; IC50 (NIH3T3): 3.3 µM
	0.88	O=C(Nc1cccc(C(=O)O)c1)N[C@H]1CC[C@H](Oc2ccc(F)cc2)CC1	> 20	
	1.65	O=C(Nc1ccc(Cl)cc1)N[C@H]1CC[C@H](Oc2ccc(F)cc2)CC1	> 20	
12.2	6.67	CSc1cccc(NC(=O)N[C@H]2CC[C@H](Oc3ccc(F)cc3)CC2)c1	11.1	
11.4	7.47	O=C(Nc1cccc([N+](=O)[O-])c1)N[C@H]1CC[C@H](Oc2ccc(F)cc2)CC1	6.7	
26	3.81	COc1cccc(NC(=O)N[C@H]2CC[C@H](Oc3ccc(F)cc3)CC2)c1	14	
6.4	8.76	O=C(Nc1cccc(Cl)c1)N[C@H]1CC[C@H](Oc2ccc(F)cc2)CC1	5.9	

Activity [1] [µM]	Ratio [3]	SMILES	IC50 [2] [µM]	further results
	1.87	O=C(Nc1cccc(C(F)(F)F)c1)NC1CCCCC1	13.2	
	0.89	O=C(Nc1cccc(C(F)(F)F)c1)N[C@H]1CC[C@H](O)CC1	> 20	
	1.41	O=C(Nc1ccccc1OC(F)(F)F)N[C@H]1CC[C@H](Oc2ccc(F)cc2)CC1	> 20	
	1.29	O=C(Nc1ccc(Br)cc1)N[C@H]1CC[C@H](Oc2ccc(F)cc2)CC1	> 20	
5.7	9.52	O=C(Nc1cccc(Br)c1)N[C@H]1CC[C@H](Oc2ccc(F)cc2)CC1	6.2	
4.4	9.58	O=C(Nc1cccc(C(F)(F)F)c1)N[C@H]1CC[C@H](OCc2ccc(F)cc2)CC1	2.65	Activity [9]: Active
	1.65	O=C(Nc1ccccc1)N[C@H]1CC[C@H](Oc2ccc(F)cc2)CC1	20	
	0.83	COc1ccc(NC(=O)N[C@H]2CC[C@H](Oc3ccc(F)cc3)CC2)cc1	> 20	
0.3	25.1	O=C(Nc1cccc(C(F)(F)F)c1)N[C@H]1CC[C@H](Oc2ccc(C(F)(F)F)cc2)CC1	0.46	IC50 [10]: 5 µM; IC50 [11]: 0.66 µM; selectivity ratio [12]: 7.4; IC50 (NIH3T3): 3.4 µM
	1.07	CSc1ccc(NC(=O)N[C@H]2CC[C@H](Oc3ccc(F)cc3)CC2)cc1	> 20	
	1.2	O=C(Nc1ccccc1C(=O)O)N[C@H]1CC[C@@H](Oc2ccc(F)cc2)CC1	> 20	
	1.51	COc1ccccc1NC(=O)N[C@H]1CC[C@H](Oc2ccc(F)cc2)CC1	> 20	
1.6	6.73	O=C(Nc1cccc(C(F)(F)F)c1)N[C@H]1CC[C@H](Oc2ccc(Cl)cc2)CC1	2	
26.2	3.79	COC(=O)c1ccccc1NC(=O)N[C@H]1CC[C@@H](Oc2ccc(F)cc2)CC1	14.5	
21.2	3.49	O=C(Nc1ccc(C(=O)O)cc1)N[C@H]1CC[C@H](Oc2ccc(F)cc2)CC1	11.6	
	0.92	CSc1ccccc1NC(=O)N[C@H]1CC[C@H](Oc2ccc(F)cc2)CC1	> 20	
1.5	14.4	O=C(Nc1cccc(C(F)(F)F)c1)N[C@H]1CC[C@H](Oc2ccc(OC(F)(F)F)cc2)CC1	0.69	IC50 [10]: 4.9 µM; IC50 [11]: 0.85 µM; selectivity ratio [12]: 4.9; IC50 (NIH3T3): 3.4 µM
	2.1	O=C(Nc1ccccc1F)N[C@H]1CC[C@H](Oc2ccc(F)cc2)CC1	17.5	
12.8	3.97	COC(=O)c1ccc(NC(=O)N[C@H]2CC[C@H](Oc3ccc(F)cc3)CC2)cc1	11.6	
	0.98	O=C(Nc1ccc(F)cc1)N[C@H]1CC[C@H](Oc2ccc(F)cc2)CC1	20	
17.1	6.83	COC(=O)c1cccc(NC(=O)N[C@H]2CC[C@H](Oc3ccc(F)cc3)CC2)c1	9.2	
